# Screens deposited in PubChem BioAssay by several laboratories.
# In the library only some 1.8% were active in any assay of this set; here they are far more common.
# AI-2 QS mod – Vibrio harveyi AI-2 quorum sensing modulators, primary screen, JMH597 strain, luminescence/OD600 ratio; AID 2094, 2009; activity change, % at 7.5 µM; Vibrio harveyi JMH597 AI-2 luminescence/OD600 ratio, 9 h; hits give low values; strain lacks LuxN and CqsS sensors; 0 = neutral-control median; 0.4% of 300,000 active; in the data active means activity change below about -75%, passing the limit was not always enough;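 further: luminescence divided by OD600 gain over 9 h not by final OD600 alone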
# MC4R ag barr – MC4R agonists recruiting beta-arrestin, primary screen, cell-based, luminescence, agonist arm of biased-ligand search; activation, % at 8.9 µM; 0.98% of 360,000 active; AID 540308, 2011; U2OS MC4R beta-arrestin complementation; percent of melanotan II response, DMSO zero; Melanocortin receptor 4 (Homo sapiens), P32245;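 active means activation above a per-plate cutoff, the mean activation of sample wells on that plate plus 3 SD, cut at about 8% in these data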
# MC4R antag cAMP – MC4R antagonists of cAMP signaling, primary screen, cell-based, TR-FRET, antagonist arm of biased-ligand search; inhibition, % at 6.5 µM; Melanocortin receptor 4 (Homo sapiens), P32245; 0.48% of 360,000 active; AID 540295, 2011; MC4R-expressing cells, MTII-stimulated cAMP, LANCE TR-FRET;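 active means inhibition above its plate's cutoff, the mean of tested wells on that plate plus 3 SD, cut at about 29% in these data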;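 further: 0% = Melanotan II alone and 100% = Melanotan II plus saturating MCL0020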
#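 System – human MC4R-expressing U2OS cells · Also added – Melanotan II · Dosing – one concentration, 6.5 µM nominal · Timing – 30-min compound, 1-h challenge, 1-h detection, room temperature · Measured by – Eu-cAMP/anti-cAMP TR-FRET, emission 671 nm · Replicates – singlicate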
# NTR1 ag – agonists of human NTR1, primary screen, imaging, U2OS cells, beta-arrestin-GFP, high content | Neurotensin receptor type 1 (Homo sapiens), P30989 | activation, % at 20 µM | AID 493036, 2011 | 0.17% of 330,000 active | NTR1-U2OS beta-arrestin-GFP spot imaging, agonist mode;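 active means activation at or above 40% of the spot to cytoplasm intensity ratio, with at least 20 cells analyzed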;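 further: 0% = DMSO without peptide and 100% = 100 nM NTR1 peptide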
# Target sequence (P30989 whole entry, looked up): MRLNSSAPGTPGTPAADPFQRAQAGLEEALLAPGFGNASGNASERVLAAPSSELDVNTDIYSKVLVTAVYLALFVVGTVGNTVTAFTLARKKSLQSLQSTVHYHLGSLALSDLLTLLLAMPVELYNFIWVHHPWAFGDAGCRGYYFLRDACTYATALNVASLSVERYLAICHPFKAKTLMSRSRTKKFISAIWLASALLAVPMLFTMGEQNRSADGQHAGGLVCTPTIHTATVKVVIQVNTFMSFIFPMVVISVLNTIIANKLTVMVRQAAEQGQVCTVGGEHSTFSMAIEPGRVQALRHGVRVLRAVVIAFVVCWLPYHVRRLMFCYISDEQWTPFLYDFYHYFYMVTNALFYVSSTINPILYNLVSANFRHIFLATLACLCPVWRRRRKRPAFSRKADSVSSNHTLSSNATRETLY
# U2OS cAMP counter – nonselective cAMP signaling inhibitors, parental cells, counter-screen for MC4R biased antagonist project, cell-based, TR-FRET, U2OS, forskolin, triplicate | 26% of 1,600 active | AID 602193, 2012 | shares compounds with MC4R antag cAMP | LANCE TR-FRET | inhibition, % at 6.5 µM;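 active means mean inhibition over triplicates above the low-control well mean plus 3 SD, set per campaign, cut at about 13% in these data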;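 further: signal is single emission at 671 nm which falls as cellular cAMP rises; 0% = forskolin-stimulated wells and 100% = buffer without forskolin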
# MC4R cAMP antag – MC4R cAMP antagonists, retest, confirmation, cell-based, TR-FRET; 27% of 1,600 active; shares compounds with MC4R antag cAMP; MC4R-expressing cells, MTII-stimulated cAMP; AID 602195, 2012; inhibition, % at 6.5 µM; in the data active means inhibition above about 29%;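 further: 0% = agonist stimulated wells alone and 100% = agonist stimulated wells plus saturating reference antagonist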
# Numbers without * were called inactive; nt = no result shown.
SMILES,AI-2 QS mod,MC4R ag barr,MC4R antag cAMP,NTR1 ag,U2OS cAMP counter,MC4R cAMP antag
Cc1noc(C)c1S(=O)(=O)N1CCCC(C(=O)NCc2ccccc2Cl)C1 (stereo not given),nt,-2,8,-2,nt,nt
COc1ccccc1NC(=O)c1ccc(NC(=O)COC(=O)c2cccnc2Cl)cc1,nt,-1,4,6,nt,nt
COCCN(C(=O)c1csnn1)C(C(=O)NC1CCCC1)c1ccccc1F (stereo not given),nt,0,29*,0,-2,-9
O=[N+]([O-])c1cc(S(=O)(=O)NCCN2CCOCC2)ccc1Cl,13,0,29*,0,5,17
CN(c1ccccc1)S(=O)(=O)c1cccc(C(=O)OCC(=O)NCc2ccccc2)c1,nt,1,14,5,nt,nt
COc1cc(SC)ccc1C(=O)NCCc1c[nH]c2ccccc12,6,0,-1,2,nt,nt
Cc1ccc(NC(=O)c2cc(N3C(=O)C=CC3=O)ccc2Cl)cc1C,60,-2,57*,0,8,12
c1cc(-c2ccc(CN3CCOCC3)cc2)n2ccnc2c1,nt,1,-3,nt,nt,nt
CCOc1cc(C(=O)NCC(C)(C)CNC(=O)c2cc(OCC)c(OCC)c(OCC)c2)cc(OCC)c1OCC,9,1,30*,1,-5,1
CC(C)N1C(=O)S/C(=C/c2ccccc2OCc2ccc(C(=O)O)cc2)C1=O,119,-1,31*,0,-4,-4
CC(=O)c1c(O)c(C)c(O)c2c1OC1=CC(=O)/C(=C(/C)N)C(=O)C12C (stereo not given),nt,1,36*,nt,5,26
CCCN1C(=O)/C(=C/c2ccc(N3CCOCC3)cc2)NC1=S,14,-4,-4,0,nt,nt
CCCOc1ccc(F)cc1-c1cc(C(=O)NCc2cc(C(F)(F)F)cc(C(F)(F)F)c2)[nH]n1,nt,2,5,nt,nt,nt
c1ccc(-c2noc(CN3CCCC(OCc4ccccn4)C3)n2)cc1 (stereo not given),11,0,31*,1,1,5
O=C(CCN1CCOCC1)c1ccc2c(c1)OCCO2,30,-1,30*,1,7,24
CS(=O)c1nc(-c2ccc(Br)cc2)cc(-c2ccccc2)c1C#N (stereo not given),-3,1,57*,66*,12,66*
O=c1c2cc(Br)ccc2nc(-c2ccc(Cl)cc2)n1O,18,-1,3,nt,nt,nt
CCC1(c2ccc(F)cc2)NC(=O)N(CC(=O)Nc2cccc(S(=O)(=O)N3CCOCC3)c2)C1=O (stereo not given),nt,1,9,nt,nt,nt
COc1ccc(-c2cc(-c3ccc(OC)cc3)c(C#N)c(SC)n2)cc1,0,-3,4,0,nt,nt
COc1ccc(C(=O)OCC(=O)NC(C)CCc2ccccc2)cc1OC (stereo not given),-7,1,31*,0,-1,2
CC(C)N(CC(N)=O)c1ccc(S(=O)(=O)N2CCCC2)cn1,nt,-1,-1,2,nt,nt
CS(=O)(=O)NCCNC(=O)c1cc(OCC(F)(F)F)ccc1OCC(F)(F)F,25,0,4,-2,nt,nt
CCOc1ccc(-c2cc(C(=O)NCc3ccc(F)cc3)[nH]n2)c(C)c1,nt,0,1,nt,nt,nt
COc1ccccc1CN1C[C@@H]2C[C@@H](C3=Cc4cccc(OC)c4OC3)N3CCC[C@@]23C1=O,19,0,33*,0,4,0
O=C(CSc1c2c(nc3cc(Cl)ccc13)CCCC2)NCCN1CCOCC1,30,-3,30*,2,3,24
SMILES,AI-2 QS mod,MC4R ag barr,MC4R antag cAMP,NTR1 ag,U2OS cAMP counter,MC4R cAMP antag
CCOC(=O)c1cc(-c2csc(-c3ccc(C(C)(C)C)cc3)n2)on1,21,0,14,2,nt,nt
COc1ccccc1C(=O)OCCCN=C1NS(=O)(=O)c2ccccc21,15,-1,10,0,nt,nt
Cc1nc(SCCC(=O)O)c2ccccc2n1,45,1,54*,-1,19*,34*
N#C/C(=C/c1ccc(OCc2ccc(C(=O)O)cc2)c(Br)c1)c1cccc(F)c1,28,-2,34*,3,-3,-14
CCOC(=O)C(C)(C)N(Cc1cccc(C)c1)S(=O)(=O)c1ccc(Cl)c([N+](=O)[O-])c1,-7,1,54*,17,26*,63*
CCCCOc1ccc(C(=O)NCC(=O)NC(C)CCc2ccccc2)cc1 (stereo not given),8,-2,3,2,nt,nt
CCOc1ccccc1NC(=O)COC(=O)CN(C)S(=O)(=O)c1ccc(C)cc1,25,-2,17,2,nt,nt
Cc1ccc(NC(=O)C(=O)NCC2CCCO2)cc1C (stereo not given),17,2,36*,1,1,-6
Cc1cccc(C)c1NC(=O)COc1ccccc1C(=O)Nc1ccc(Br)cn1,-15,3,33*,12,50*,91*
OC(c1ccccc1)c1ncc(-c2cccc(C(F)(F)F)c2)[nH]1 (stereo not given),nt,-2,-12,nt,nt,nt
O=C(CNC(=O)C(c1ccccc1)c1ccccc1)OCc1ccccc1,19,0,30*,0,13,19
NC(=S)NN=Cc1c[nH]c2nccnc12,nt,-11,-6,nt,nt,nt
Cc1cccc(NC(=O)C2CC2c2ccccc2)c1C (stereo not given),15,1,-2,2,nt,nt
CC(=O)CSc1nc(-c2cccs2)c(C#N)c(=O)[nH]1,21,1,46*,0,36*,60*
O=C(Nc1ccccc1)Nc1ccccc1NS(=O)(=O)c1cccs1,12,1,30*,0,1,8
CC(=O)c1sc(C(C)(C)C)cc1NC(=O)c1ccccc1C(=O)O,4,-1,36*,0,32*,56*
Cc1ccoc1C(=O)N1CCCC(CCC(=O)N2CCN(c3ccccn3)CC2)C1 (stereo not given),9,0,31*,0,3,7
CCOC(=O)c1cnc2ccc(OCC)cc2c1NCc1ccccc1,16,0,35*,20,7,22
O=C(Cc1ccc(Cl)cc1)c1c[nH]c(C(=O)NCc2cccnc2)c1,-14,-2,32*,-1,2,1
O=C(O)C(Cc1c[nH]c2ccccc12)NS(=O)(=O)c1cccc(Cl)c1Cl (stereo not given),13,1,29*,0,2,2
